ChEMBL document CHEMBL5724801, “EUbOPEN Chemogenomics Library - Multiplex” (2024)
Values joined by “and” are separate entries in the source; they are usually repeats but may differ in a detail not shown here. Identical values can stand only once. Non-standard residues stand in square brackets, D forms with d. Residues, ends and D or L forms follow the SMILES beside them.

System: HEK-293T
Experiment: Multiplex assay against HEK293T
Type: toxicity, cell-based
Details: human
Method in brief: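 Imaging took place on a CQ1 microscope at 37°C and 5% CO2 once compound had been added to live cells stained at seeding with Hoechst33342, BioTracker Green Microtubule Cytoskeleton Dye, MitoTracker Red and Annexin V Alexa Fluor 680. CellPathfinder machine-learning gating classed cells as Hoechst high-intensity objects or normal cells, classed normal cells as having healthy, pyknosed or fragmented nuclei, and classed pyknosed cells as mitotic or apoptotic. Tubulin, mitochondrial-mass and membrane-permeability phenotypes are per cents of the healthy-nucleus cells.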

[1] = 12 h, 1 µM, compound concentration 1 uM
[2] = 12 h, 10 µM, compound concentration 10 uM
[3] = 24 h, 1 µM, compound concentration 1 uM
[4] = 24 h, 10 µM, compound concentration 10 uM
[5] = 48 h, 1 µM, compound concentration 1 uM
[6] = 48 h, 10 µM, compound concentration 10 uM

CC(C)C[C@@H]1NC(=O)[C@@H](C(C)C)NC(=O)[C@@H]2CCCN2C(=O)[C@@H](CC(=O)O)NC(=O)[C@@H](Cc2c[nH]c3ccccc23)NC1=O [BQ-123] (cyclo(L[dW][dD]P[dV]))
Population Apoptotic (%) [1]: 46%
Population Fragmented Nuclei (%) [1]: 7% and 5%
Population Healthy Nuclei (%) [1]: 80% and 82%
Population Hoechst High Intensity Objects (%) [1]: 4% and 7%
Population Membrane Permeable-Phenotype (%) [1]: 0%
Population Mitochondria Different-Phenotype (%) [1]: 39% and 59%
Population Mitotic Cells (%) [1]: 53%
Population Normal (%) [1]: 95% and 92%
Population Pyknosed Nuclei (%) [1]: 11%
Population Tubulin-Different-Phenotype (%) [1]: 32% and 19%
Total Cell Count [1]: 376 and 392
Population Apoptotic (%) [2]: 30% and 71%
Population Fragmented Nuclei (%) [2]: 7% and 5%
Population Healthy Nuclei (%) [2]: 78%
Population Hoechst High Intensity Objects (%) [2]: 7% and 11%
Population Membrane Permeable-Phenotype (%) [2]: 0%
Population Mitochondria Different-Phenotype (%) [2]: 48% and 65%
Population Mitotic Cells (%) [2]: 69% and 28%
Population Normal (%) [2]: 92% and 88%
Population Pyknosed Nuclei (%) [2]: 14% and 16%
Population Tubulin-Different-Phenotype (%) [2]: 31% and 22%
Total Cell Count [2]: 387 and 265
Population Apoptotic (%) [3]: 26% and 40%
Population Fragmented Nuclei (%) [3]: 10% and 7%
Population Healthy Nuclei (%) [3]: 79% and 82%
Population Hoechst High Intensity Objects (%) [3]: 3% and 5%
Population Membrane Permeable-Phenotype (%) [3]: 0%
Population Mitochondria Different-Phenotype (%) [3]: 27% and 35%
Population Mitotic Cells (%) [3]: 73% and 59%
Population Normal (%) [3]: 96% and 94%
Population Pyknosed Nuclei (%) [3]: 9%
Population Tubulin-Different-Phenotype (%) [3]: 21% and 14%
Total Cell Count [3]: 497 and 538
Population Apoptotic (%) [4]: 25% and 57%
Population Fragmented Nuclei (%) [4]: 11% and 8%
Population Healthy Nuclei (%) [4]: 77% and 78%
Population Hoechst High Intensity Objects (%) [4]: 6% and 7%
Population Membrane Permeable-Phenotype (%) [4]: 0%
Population Mitochondria Different-Phenotype (%) [4]: 31% and 50%
Population Mitotic Cells (%) [4]: 75% and 42%
Population Normal (%) [4]: 93% and 92%
Population Pyknosed Nuclei (%) [4]: 11% and 12%
Population Tubulin-Different-Phenotype (%) [4]: 24% and 18%
Total Cell Count [4]: 511 and 302
Population Apoptotic (%) [5]: 21% and 24%
Population Fragmented Nuclei (%) [5]: 11%
Population Healthy Nuclei (%) [5]: 79% and 81%
Population Hoechst High Intensity Objects (%) [5]: 3% and 5%
Population Membrane Permeable-Phenotype (%) [5]: 0% and 1%
Population Mitochondria Different-Phenotype (%) [5]: 22% and 18%
Population Mitotic Cells (%) [5]: 78% and 75%
Population Normal (%) [5]: 96% and 94%
Population Pyknosed Nuclei (%) [5]: 9% and 7%
Population Tubulin-Different-Phenotype (%) [5]: 15% and 10%
Total Cell Count [5]: 719 and 777
Population Apoptotic (%) [6]: 25% and 40%
Population Fragmented Nuclei (%) [6]: 16% and 11%
Population Healthy Nuclei (%) [6]: 77% and 80%
Population Hoechst High Intensity Objects (%) [6]: 3%
Population Membrane Permeable-Phenotype (%) [6]: 1% and 0%
Population Mitochondria Different-Phenotype (%) [6]: 21% and 29%
Population Mitotic Cells (%) [6]: 75% and 59%
Population Normal (%) [6]: 96%
Population Pyknosed Nuclei (%) [6]: 6% and 8%
Population Tubulin-Different-Phenotype (%) [6]: 15% and 16%
Total Cell Count [6]: 756 and 477

COc1ccccc1N1CCN(C[C@@H](C(=O)NC(C)(C)C)c2ccccc2)CC1.Cl.Cl
Population Apoptotic (%) [1]: 24% and 42%
Population Fragmented Nuclei (%) [1]: 7% and 4%
Population Healthy Nuclei (%) [1]: 77% and 76%
Population Hoechst High Intensity Objects (%) [1]: 7% and 6%
Population Membrane Permeable-Phenotype (%) [1]: 0%
Population Mitochondria Different-Phenotype (%) [1]: 48% and 77%
Population Mitotic Cells (%) [1]: 75% and 57%
Population Normal (%) [1]: 92% and 93%
Population Pyknosed Nuclei (%) [1]: 14% and 19%
Population Tubulin-Different-Phenotype (%) [1]: 47% and 35%
Total Cell Count [1]: 434 and 300
Population Apoptotic (%) [2]: 62% and 58%
Population Fragmented Nuclei (%) [2]: 7% and 5%
Population Healthy Nuclei (%) [2]: 69%
Population Hoechst High Intensity Objects (%) [2]: 7% and 16%
Population Membrane Permeable-Phenotype (%) [2]: 0%
Population Mitochondria Different-Phenotype (%) [2]: 88% and 79%
Population Mitotic Cells (%) [2]: 37% and 41%
Population Normal (%) [2]: 92% and 83%
Population Pyknosed Nuclei (%) [2]: 23% and 25%
Population Tubulin-Different-Phenotype (%) [2]: 74% and 59%
Total Cell Count [2]: 333 and 231
Population Apoptotic (%) [3]: 19% and 34%
Population Fragmented Nuclei (%) [3]: 8% and 11%
Population Healthy Nuclei (%) [3]: 81% and 76%
Population Hoechst High Intensity Objects (%) [3]: 4% and 6%
Population Membrane Permeable-Phenotype (%) [3]: 0%
Population Mitochondria Different-Phenotype (%) [3]: 31% and 54%
Population Mitotic Cells (%) [3]: 80% and 65%
Population Normal (%) [3]: 95% and 93%
Population Pyknosed Nuclei (%) [3]: 9% and 11%
Population Tubulin-Different-Phenotype (%) [3]: 29% and 28%
Total Cell Count [3]: 563 and 387
Population Apoptotic (%) [4]: 45% and 66%
Population Fragmented Nuclei (%) [4]: 8%
Population Healthy Nuclei (%) [4]: 68% and 76%
Population Hoechst High Intensity Objects (%) [4]: 7% and 14%
Population Membrane Permeable-Phenotype (%) [4]: 0%
Population Mitochondria Different-Phenotype (%) [4]: 77% and 73%
Population Mitotic Cells (%) [4]: 54% and 33%
Population Normal (%) [4]: 92% and 85%
Population Pyknosed Nuclei (%) [4]: 23% and 15%
Population Tubulin-Different-Phenotype (%) [4]: 61% and 48%
Total Cell Count [4]: 377 and 251
Population Apoptotic (%) [5]: 22% and 38%
Population Fragmented Nuclei (%) [5]: 13% and 10%
Population Healthy Nuclei (%) [5]: 78% and 80%
Population Hoechst High Intensity Objects (%) [5]: 2% and 6%
Population Membrane Permeable-Phenotype (%) [5]: 1% and 0%
Population Mitochondria Different-Phenotype (%) [5]: 19% and 37%
Population Mitotic Cells (%) [5]: 77% and 61%
Population Normal (%) [5]: 97% and 93%
Population Pyknosed Nuclei (%) [5]: 8% and 9%
Population Tubulin-Different-Phenotype (%) [5]: 18% and 20%
Total Cell Count [5]: 908 and 480
Population Apoptotic (%) [6]: 50% and 62%
Population Fragmented Nuclei (%) [6]: 14% and 10%
Population Healthy Nuclei (%) [6]: 72% and 76%
Population Hoechst High Intensity Objects (%) [6]: 6% and 5%
Population Membrane Permeable-Phenotype (%) [6]: 0%
Population Mitochondria Different-Phenotype (%) [6]: 59% and 58%
Population Mitotic Cells (%) [6]: 49% and 37%
Population Normal (%) [6]: 93% and 94%
Population Pyknosed Nuclei (%) [6]: 13%
Population Tubulin-Different-Phenotype (%) [6]: 44% and 36%
Total Cell Count [6]: 467 and 375

CCOc1ccccc1C(=O)NCC1(N2CCN(CC)CC2)CCCCC1
Population Apoptotic (%) [1]: 17.61% and 11.57%
Population Fragmented Nuclei (%) [1]: 1.59% and 5.52%
Population Hoechst High Intensity Objects (%) [1]: 0%
Population Membrane Permeable-Phenotype (%) [1]: 0.66% and 6.25%
Population Mitotic Cells (%) [1]: 82.39% and 88.43%
Population Normal (%) [1]: 100%
Population Pyknosed Nuclei (%) [1]: 50.48% and 83.45%
Population Tubulin-Different-Phenotype (%) [1]: 10.6% and 18.75%
Total Cell Count [1]: 315 and 145
Population Apoptotic (%) [2]: 15.84% and 21.31%
Population Fragmented Nuclei (%) [2]: 1.84% and 5.41%
Population Healthy Nuclei (%) [2]: 36.2% and 12.16%
Population Hoechst High Intensity Objects (%) [2]: 0% and 0.67%
Population Membrane Permeable-Phenotype (%) [2]: 0.85% and 0%
Population Mitochondria Different-Phenotype (%) [2]: 25.42% and 50%
Population Mitotic Cells (%) [2]: 84.16% and 78.69%
Population Normal (%) [2]: 100% and 99.33%
Population Pyknosed Nuclei (%) [2]: 61.96% and 82.43%
Population Tubulin-Different-Phenotype (%) [2]: 38.14% and 77.78%
Total Cell Count [2]: 326 and 149
Population Apoptotic (%) [3]: 13.73% and 14.84%
Population Fragmented Nuclei (%) [3]: 1% and 7.69%
Population Hoechst High Intensity Objects (%) [3]: 0.2% and 0.59%
Population Membrane Permeable-Phenotype (%) [3]: 2.05% and 0%
Population Mitochondria Different-Phenotype (%) [3]: 24.34% and 10.71%
Population Mitotic Cells (%) [3]: 86.27% and 85.16%
Population Normal (%) [3]: 99.8% and 99.41%
Population Pyknosed Nuclei (%) [3]: 30.66% and 75.74%
Population Tubulin-Different-Phenotype (%) [3]: 21.41% and 10.71%
Total Cell Count [3]: 500 and 170
Population Apoptotic (%) [4]: 40.41% and 45.37%
Population Fragmented Nuclei (%) [4]: 1.63% and 6.29%
Population Hoechst High Intensity Objects (%) [4]: 0%
Population Membrane Permeable-Phenotype (%) [4]: 1.45% and 0%
Population Mitochondria Different-Phenotype (%) [4]: 39.49% and 42.31%
Population Mitotic Cells (%) [4]: 59.59% and 54.63%
Population Normal (%) [4]: 100%
Population Pyknosed Nuclei (%) [4]: 34.03% and 75.52%
Population Tubulin-Different-Phenotype (%) [4]: 64.13% and 73.08%
Total Cell Count [4]: 429 and 143
Population Fragmented Nuclei (%) [5]: 1.56% and 2.66%
Population Healthy Nuclei (%) [5]: 84.02% and 40.96%
Population Hoechst High Intensity Objects (%) [5]: 0%
Population Membrane Permeable-Phenotype (%) [5]: 5.34% and 1.3%
Population Mitochondria Different-Phenotype (%) [5]: 24.83% and 45.45%
Population Mitotic Cells (%) [5]: 94.59% and 81.13%
Population Normal (%) [5]: 100%
Population Apoptotic (%) [6]: 21.8% and 42.22%
Population Fragmented Nuclei (%) [6]: 2.46% and 4.08%
Population Healthy Nuclei (%) [6]: 79.37% and 50%
Population Hoechst High Intensity Objects (%) [6]: 0.14% and 1.01%
Population Membrane Permeable-Phenotype (%) [6]: 3.96% and 3.06%
Population Mitochondria Different-Phenotype (%) [6]: 67.81% and 74.49%
Population Mitotic Cells (%) [6]: 78.2% and 57.78%
Population Normal (%) [6]: 99.86% and 98.99%
Population Pyknosed Nuclei (%) [6]: 18.17% and 45.92%
